Measured values taken from ChEMBL document CHEMBL2375313, “Synthesis, in vitro antitumor evaluation and DNA-binding study of novel tetrahydroquinolines and some derived tricyclic and tetracyclic ring systems” (Eur J Med Chem, 2013).
Values after ≈ are worked out from the molar mass of the structure shown. Active and inactive are the calls of the source. The calls are words filed in the database; no cut-off is given here.

Key:
HOP-92 = test: Cytotoxicity against human HOP92 cells assessed as growth inhibition at 10 uM after 48 hrs by sulphorhodamine B assay; assay type: functional; conditions: HOP-92, 48 h, read-out: GI
How it was run: (§1)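 NCI-60 one-dose screen per the NCI Drug Evaluation Branch protocol. Cells given a single 10 µM concentration with 48 h continuous exposure. Growth estimated by sulphorhodamine B protein assay. Result expressed as percentage growth inhibition relative to untreated growth.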

NCI-H23 = test: Cytotoxicity against human NCI-H23 cells assessed as growth inhibition at 10 uM after 48 hrs by sulphorhodamine B assay; assay type: functional; conditions: NCI-H23, 48 h, read-out: GI; how it was run: as §1
[1] = Cytotoxicity against human EKVX cells assessed as growth inhibition at 10 uM after 48 hrs by sulphorhodamine B assay; assay type: functional; conditions: read-out: GI; how it was run: as §1
A549 = test: Cytotoxicity against human A549 cells assessed as growth inhibition at 10 uM after 48 hrs by sulphorhodamine B assay; assay type: functional; conditions: A549, 48 h, read-out: GI; how it was run: as §1
[2] = Displacement of methyl green from DNA (unknown origin) after 24 hrs
How it was run: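 DNA-methyl green complex was stirred in 0.05 M Tris-HCl pH 7.5 with 7.5 mmol MgSO4 at 37 °C for 24 h. Compound was dried down from EtOH in tubes and the DNA-methyl green solution added. A630 was read initially and after 24 h dark incubation at room temperature, corrected and normalized to untreated complex. IC50 is the concentration giving a 50% absorbance decrease; mean ± SD, n = 6.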

[3] = Binding affinity to DNA (unknown origin) at 5 mg/mL by RP-TLC plate analysis
How it was run: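 Reversed-phase C18 TLC plates pre-developed in methanol/water 8:2. Compound spotted at origin (5 mg/mL in methanol), then DNA (1 mg/mL in water/methanol 8:2) applied at the same spot. Plates developed in the same eluent; DNA located by anisaldehyde spray (blue). Ethidium bromide as positive control.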

NCI/ADR-RES = test: Cytotoxicity against human NCI/ADR-RES cells assessed as growth inhibition at 10 uM after 48 hrs by sulphorhodamine B assay; assay type: functional; conditions: read-out: GI; how it was run: as §1
SNB-75 = test: Cytotoxicity against human SNB75 cells assessed as growth inhibition at 10 uM after 48 hrs by sulphorhodamine B assay; assay type: functional; conditions: SNB-75, 48 h, read-out: GI; how it was run: as §1
U-251 = test: Cytotoxicity against human U251 cells assessed as growth inhibition at 10 uM after 48 hrs by sulphorhodamine B assay; assay type: functional; conditions: U-251, 48 h, read-out: GI; how it was run: as §1
SNB-19 = test: Cytotoxicity against human SNB19 cells assessed as growth inhibition at 10 uM after 48 hrs by sulphorhodamine B assay; assay type: functional; conditions: SNB-19, 48 h, read-out: GI; how it was run: as §1
SF-295 = test: Cytotoxicity against human SF295 cells assessed as growth inhibition at 10 uM after 48 hrs by sulphorhodamine B assay; assay type: functional; conditions: SF-295, 48 h, read-out: GI; how it was run: as §1
DU-145 = test: Cytotoxicity against human DU145 cells assessed as growth inhibition at 10 uM after 48 hrs by sulphorhodamine B assay; assay type: functional; conditions: DU-145, 48 h, read-out: GI; how it was run: as §1
SF-268 = test: Cytotoxicity against human SF268 cells assessed as growth inhibition at 10 uM after 48 hrs by sulphorhodamine B assay; assay type: functional; conditions: SF-268, 48 h, read-out: GI; how it was run: as §1
PC-3 = test: Cytotoxicity against human PC3 cells assessed as growth inhibition at 10 uM after 48 hrs by sulphorhodamine B assay; assay type: functional; conditions: PC-3, 48 h, read-out: GI; how it was run: as §1
UACC-62 = test: Cytotoxicity against human UACC62 cells assessed as growth inhibition at 10 uM after 48 hrs by sulphorhodamine B assay; assay type: functional; conditions: UACC-62, 48 h, read-out: GI; how it was run: as §1
SK-MEL-2 = test: Cytotoxicity against human SK-MEL-2 cells assessed as growth inhibition at 10 uM after 48 hrs by sulphorhodamine B assay; assay type: functional; conditions: SK-MEL-2, 48 h, read-out: GI; how it was run: as §1
SK-MEL-5 = test: Cytotoxicity against human SK-MEL-5 cells assessed as growth inhibition at 10 uM after 48 hrs by sulphorhodamine B assay; assay type: functional; conditions: SK-MEL-5, 48 h, read-out: GI; how it was run: as §1
M14 = test: Cytotoxicity against human M14 cells assessed as growth inhibition at 10 uM after 48 hrs by sulphorhodamine B assay; assay type: functional; conditions: M14, 48 h, read-out: GI; how it was run: as §1
LOX IMVI = test: Cytotoxicity against human LOXIMVI cells assessed as growth inhibition at 10 uM after 48 hrs by sulphorhodamine B assay; assay type: functional; conditions: read-out: GI; how it was run: as §1
UO-31 = test: Cytotoxicity against human UO31 cells assessed as growth inhibition at 10 uM after 48 hrs by sulphorhodamine B assay; assay type: functional; conditions: UO-31, 48 h, read-out: GI; how it was run: as §1
CAKI-1 = test: Cytotoxicity against human Caki1 cells assessed as growth inhibition at 10 uM after 48 hrs by sulphorhodamine B assay; assay type: functional; conditions: CAKI-1, 48 h, read-out: GI; how it was run: as §1
RXF 393 = test: Cytotoxicity against human RXF393 cells assessed as growth inhibition at 10 uM after 48 hrs by sulphorhodamine B assay; assay type: functional; conditions: RXF 393, 48 h, read-out: GI; how it was run: as §1
ACHN = test: Cytotoxicity against human ACHN cells assessed as growth inhibition at 10 uM after 48 hrs by sulphorhodamine B assay; assay type: functional; conditions: read-out: GI; how it was run: as §1
SR = test: Cytotoxicity against human SR cells assessed as growth inhibition at 10 uM after 48 hrs by sulphorhodamine B assay; assay type: functional; conditions: read-out: GI; how it was run: as §1
A498 = test: Cytotoxicity against human A498 cells assessed as growth inhibition at 10 uM after 48 hrs by sulphorhodamine B assay; assay type: functional; conditions: A498, 48 h, read-out: GI; how it was run: as §1
RPMI-8226 = test: Cytotoxicity against human RPMI8226 cells assessed as growth inhibition at 10 uM after 48 hrs by sulphorhodamine B assay; assay type: functional; conditions: RPMI-8226, 48 h, read-out: GI; how it was run: as §1
MOLT-4 = test: Cytotoxicity against human MOLT4 cells assessed as growth inhibition at 10 uM after 48 hrs by sulphorhodamine B assay; assay type: functional; conditions: MOLT-4, 48 h, read-out: GI; how it was run: as §1
K562 = test: Cytotoxicity against human K562 cells assessed as growth inhibition at 10 uM after 48 hrs by sulphorhodamine B assay; assay type: functional; conditions: K562, 48 h, read-out: GI; how it was run: as §1
HL-60(TB) = test: Cytotoxicity against human HL-60(TB) cells assessed as growth inhibition at 10 uM after 48 hrs by sulphorhodamine B assay; assay type: functional; conditions: HL-60, 48 h, read-out: GI
How it was run: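 NCI-60 one-dose primary screen run to the Drug Evaluation Branch protocol. Cells are exposed to a single 10 µM concentration for 48 h continuously, and growth is read by SRB protein assay. Data are reported as percent growth of treated cells, expressed as % growth inhibition.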

SK-OV-3 = test: Cytotoxicity against human SKOV3 cells assessed as growth inhibition at 10 uM after 48 hrs by sulphorhodamine B assay; assay type: functional; conditions: SK-OV-3, 48 h, read-out: GI; how it was run: as §1
CCRF-CEM = test: Cytotoxicity against human CCRF-CEM cells assessed as growth inhibition at 10 uM after 48 hrs by sulphorhodamine B assay; assay type: functional; conditions: read-out: GI; how it was run: as §1
OVCAR-5 = test: Cytotoxicity against human OVCAR5 cells assessed as growth inhibition at 10 uM after 48 hrs by sulphorhodamine B assay; assay type: functional; conditions: OVCAR-5, 48 h, read-out: GI; how it was run: as §1
OVCAR-4 = test: Cytotoxicity against human OVCAR4 cells assessed as growth inhibition at 10 uM after 48 hrs by sulphorhodamine B assay; assay type: functional; conditions: OVCAR-4, 48 h, read-out: GI; how it was run: as §1
IGROV-1 = test: Cytotoxicity against human IGROV1 cells assessed as growth inhibition at 10 uM after 48 hrs by sulphorhodamine B assay; assay type: functional; conditions: IGROV-1, 48 h, read-out: GI; how it was run: as §1
T47D = test: Cytotoxicity against human T47D cells assessed as growth inhibition at 10 uM after 48 hrs by sulphorhodamine B assay; assay type: functional; conditions: read-out: GI; how it was run: as §1
Hs-578T = test: Cytotoxicity against human Hs578T cells assessed as growth inhibition at 10 uM after 48 hrs by sulphorhodamine B assay; assay type: functional; conditions: read-out: GI; how it was run: as §1
NCI-H522 = test: Cytotoxicity against human NCI-H522 cells assessed as growth inhibition at 10 uM after 48 hrs by sulphorhodamine B assay; assay type: functional; conditions: NCI-H522, 48 h, read-out: GI; how it was run: as §1
HT-29 = test: Cytotoxicity against human HT-29 cells assessed as growth inhibition at 10 uM after 48 hrs by sulphorhodamine B assay; assay type: functional; conditions: HT-29, 48 h, read-out: GI; how it was run: as §1
MCF7 = test: Cytotoxicity against human MCF7 cells assessed as growth inhibition at 10 uM after 48 hrs by sulphorhodamine B assay; assay type: functional; conditions: MCF7, 48 h, read-out: GI; how it was run: as §1
MDA-MB-435 = test: Cytotoxicity against human MDA-MB-435 cells assessed as growth inhibition at 10 uM after 48 hrs by sulphorhodamine B assay; assay type: functional; conditions: MDA-MB-435, 48 h, read-out: GI; how it was run: as §1
HCT-15 = test: Cytotoxicity against human HCT15 cells assessed as growth inhibition at 10 uM after 48 hrs by sulphorhodamine B assay; assay type: functional; conditions: HCT-15, 48 h, read-out: GI; how it was run: as §1
HCT-116 = test: Cytotoxicity against human HCT116 cells assessed as growth inhibition at 10 uM after 48 hrs by sulphorhodamine B assay; assay type: functional; conditions: HCT-116, 48 h, read-out: GI; how it was run: as §1

For CC1CCCc2c1nc1[nH]c(=S)nc(N)c1c2-c1ccc(Cl)cc1 (configuration not stated), the inhibition of growth at 10 µM (HOP-92) was less than 10%, the inhibition of growth at 10 µM (NCI-H23) was 10.1% and the inhibition of growth at 10 µM [1] was 14.5%. For the same compound, the inhibition of growth at 10 µM (A549) was less than 10%, the IC50 [2] was 0.151 µg/mL (≈ 0.423 µM) and the Activity [3] was “Active”. The inhibition of growth at 10 µM (NCI/ADR-RES) was less than 10%, the inhibition of growth at 10 µM (SNB-75) was 10.2% and the inhibition of growth at 10 µM (U-251) was less than 10%. It also gave an inhibition of growth at 10 µM (SNB-19) of 10%, an inhibition of growth at 10 µM (SF-295) of less than 10% and an inhibition of growth at 10 µM (DU-145) of less than 10%. The inhibition of growth at 10 µM (SF-268) was 18.8%, the inhibition of growth at 10 µM (PC-3) was 56.7% and the inhibition of growth at 10 µM (UACC-62) was 15.8%. For the same compound, the inhibition of growth at 10 µM (SK-MEL-2) was 11.4%, the inhibition of growth at 10 µM (SK-MEL-5) was 10.3% and the inhibition of growth at 10 µM (M14) was less than 10%. The inhibition of growth at 10 µM (LOX IMVI) was less than 10%, the inhibition of growth at 10 µM (UO-31) was less than 10% and the inhibition of growth at 10 µM (CAKI-1) was 31.3%. The inhibition of growth at 10 µM (RXF 393) was less than 10%, the inhibition of growth at 10 µM (ACHN) was less than 10% and the inhibition of growth at 10 µM (SR) was 25.8%. The inhibition of growth at 10 µM (A498) was 11.5%, the inhibition of growth at 10 µM (RPMI-8226) was 37% and the inhibition of growth at 10 µM (MOLT-4) was 26.2%. The inhibition of growth at 10 µM (K562) was 15%, the inhibition of growth at 10 µM (HL-60(TB)) was 10% and the inhibition of growth at 10 µM (SK-OV-3) was less than 10%. The inhibition of growth at 10 µM (CCRF-CEM) was 28.8%, the inhibition of growth at 10 µM (OVCAR-5) was less than 10% and the inhibition of growth at 10 µM (OVCAR-4) was less than 10%. For the same compound, the inhibition of growth at 10 µM (IGROV-1) was 10%, the inhibition of growth at 10 µM (T47D) was 15.2% and the inhibition of growth at 10 µM (Hs-578T) was less than 10%. It also gave an inhibition of growth at 10 µM (NCI-H522) of 10%, an inhibition of growth at 10 µM (HT-29) of less than 10% and an inhibition of growth at 10 µM (MCF7) of 10.4%. For the same compound, the inhibition of growth at 10 µM (MDA-MB-435) was less than 10%, the inhibition of growth at 10 µM (HCT-15) was 14.3% and the inhibition of growth at 10 µM (HCT-116) was 10.5%.
